From ChEMBL document CHEMBL1681789, “New bichalcone analogs as NF-κB inhibitors and as cytotoxic agents inducing Fas/CD95-dependent apoptosis” (Bioorg Med Chem, 2011)
Activity calls are given as the source filed them. The rule behind the calls is not given here.

Experiments:
KB = assay: Cytotoxicity against human KB cells after 3 days; assay type: functional; details: 72 h
Method in brief: (§1)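 Seeded at 1500–7500 cells/well; compounds added from DMSO-diluted stock. After 3 days, attached cells were fixed with cold 50% TCA, stained with 0.4% sulforhodamine B and read at 562 nm. EC50 is the concentration reducing growth by 50%, averaged over at least three independent determinations. Cells were grown in RPMI-1640 with […], 0.25% bicarbonate and 10% FBS.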

A549 = assay: Cytotoxicity against human A549 cells after 3 days; assay type: functional; details: A549, 72 h; method in brief: as §1
HCT-8 = assay: Cytotoxicity against human HCT8 cells after 3 days; assay type: functional; details: HCT-8, 72 h; method in brief: as §1
DU-145 = assay: Cytotoxicity against human DU145 cells after 3 days; assay type: functional; details: DU-145, 72 h; method in brief: as §1
HT-29 [1] = assay: Cytotoxicity against human HT-29 cells for 24 hrs by MTT assay; assay type: functional, cell-based
Method in brief: (§2)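 HT-29 cells in 96-well plates were exposed to 0–50 µM for 24 h, or to 30 µM for 12–72 h. MTT was then added for 4 h at 37 °C in the dark, and formazan was dissolved in DMSO and read at 570 nm. Viability is expressed as % of untreated OD, run in triplicate, mean±SD.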

HT-29 [2] = assay: Cytotoxicity against human HT-29 cells at 30 uM by MTT assay; assay type: functional, cell-based; details: TDE = time-dependent effect; method in brief: as §2
HT-29 [3] = assay: Cytotoxicity against human HT-29 cells assessed as nuclear shrinkage and chromatin condensation at 30 uM for 24 hrs using DAPI staining by fluorescence microscopy relative to untreated cells; assay type: functional, cell-based
Method in brief: (§3)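 HT-29 cells, kept in RPMI-1640 with FBS and penicillin/streptomycin, were treated for 24 or 48 h. They were fixed in 4% paraformaldehyde for 30 min and stained with 1 µg/mL DAPI for 30 min in the dark. Nuclear morphology was examined by fluorescence microscopy at ×200.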

HT-29 [4] = assay: Cytotoxicity against human HT-29 cells assessed as nuclear shrinkage and chromatin condensation at 50 uM for 24 hrs using DAPI staining by fluorescence microscopy relative to untreated cells; assay type: functional, cell-based; method in brief: as §3
HT-29 [5] = assay: Cytotoxicity against human HT-29 cells assessed as nuclear shrinkage and chromatin condensation at 30 uM for 48 hrs using DAPI staining by fluorescence microscopy relative to untreated cells; assay type: functional, cell-based; method in brief: as §3
HT-29 [6] = assay: Cytotoxicity against human HT-29 cells assessed as nuclear shrinkage and chromatin condensation at 50 uM for 48 hrs using DAPI staining by fluorescence microscopy relative to untreated cells; assay type: functional, cell-based; method in brief: as §3
HT-29 [7] = assay: Induction of apoptosis in human HT-29 cells assessed as DNA fragmentation at 30 uM using TUNEL staining by flow cytometry; assay type: functional, cell-based
Method in brief: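 HT-29 cells in 6-well plates were treated with 30 µM for 24 and 48 h and harvested. They were labeled with TdT enzyme at 37 °C for 1 h, then FITC anti-digoxigenin conjugate at 37 °C for 30 min in the dark. TUNEL-positive cells were counted by flow cytometry, in triplicate.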

HT-29 [8] = assay: Induction of apoptosis in human HT-29 cells at 30 uM for 24 hrs pretreated with caspase 3 inhibitor […] for 1 hr by MTT assay; assay type: functional, cell-based
Method in brief: (§4)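 HT-29 cells were pretreated for 1 h with caspase-3, -8 or -9 inhibitor (dissolved in DMSO, diluted in medium), then given 30 µM for 24 h. Viability was read by MTT at 570 nm, in triplicate.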

HT-29 [9] = assay: Induction of apoptosis in human HT-29 cells at 30 uM for 24 hrs pretreated with caspase 9 inhibitor Z-LEHD-FMK for 1 hr by MTT assay; assay type: functional, cell-based; method in brief: as §4
HT-29 [10] = assay: Induction of apoptosis in human HT-29 cells at 30 uM for 24 hrs pretreated with caspase 8 inhibitor Z-IETD-FMK for 1 hr by MTT assay; assay type: functional, cell-based; method in brief: as §4
HT-29 [11] = assay: Induction of apoptosis in human HT-29 cells assessed as increased expression of Fas/CD95 protein by Western blotting; assay type: functional, cell-based
Method in brief: (§5)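 Total or cytosolic extracts (30 µg protein) from treated HT-29 cells were run on SDS-PAGE and transferred to PVDF. Blots were probed for 12 h with monoclonal antibodies to the named protein, followed by an HRP secondary, and detected by ECL.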

HT-29 [12] = assay: Induction of apoptosis in human HT-29 cells assessed as increased expression of FADD protein by Western blotting; assay type: functional, cell-based; method in brief: as §5
HT-29 [13] = assay: Induction of apoptosis in human HT-29 cells assessed as increased expression of cytosolic cytochrome C protein by Western blotting; assay type: functional, cell-based; method in brief: as §5
HT-29 [14] = assay: Induction of apoptosis in human HT-29 cells assessed as increased expression of Apaf-1 protein by Western blotting; assay type: functional, cell-based; method in brief: as §5
HT-29 [15] = assay: Induction of apoptosis in human HT-29 cells assessed as increased expression of AIF protein by Western blotting; assay type: functional, cell-based; method in brief: as §5
HT-29 [16] = assay: Induction of apoptosis in human HT-29 cells assessed as increased expression of Endo G protein by Western blotting; assay type: functional, cell-based; method in brief: as §5
HT-29 [17] = assay: Induction of apoptosis in human HT-29 cells assessed as increased expression of caspase 3 protein by Western blotting; assay type: functional, cell-based; method in brief: as §5
HT-29 [18] = assay: Induction of apoptosis in human HT-29 cells assessed as increased expression of Bax protein by Western blotting; assay type: functional, cell-based; method in brief: as §5
HT-29 [19] = assay: Induction of apoptosis in human HT-29 cells assessed as increased expression of t-Bid protein by Western blotting; assay type: functional, cell-based; method in brief: as §5
HT-29 [20] = assay: Induction of apoptosis in human HT-29 cells assessed as decreased expression of pro-caspase-8 protein by Western blotting; assay type: functional, cell-based; method in brief: as §5
HT-29 [21] = assay: Induction of apoptosis in human HT-29 cells assessed as decreased expression of pro-caspase-9 protein by Western blotting; assay type: functional, cell-based; method in brief: as §5
HT-29 [22] = assay: Induction of apoptosis in human HT-29 cells assessed as decreased expression of Bcl-2 protein by Western blotting; assay type: functional, cell-based; method in brief: as §5
[23] = Inhibition of Nitric oxide synthase activity in mouse BV2 cells assessed as LPS-induced NO production after 24 hrs by Griess reaction; assay type: cell-based; details: BV-2, 24 h
Method in brief: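 Murine BV2 microglia were cultured in DMEM with 5% FBS and given 1–50 µM drug with 0.5 µg/mL LPS. Nitrite accumulated in the medium over 24 h was measured by Griess reagent. IC50 values are means ± SEM from 3–6 experiments on different days using different passages.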

BV-2 = assay: Inhibition of NADPH oxidase mediated-ROS production in mouse BV2 cells; assay type: cell-based
Method in brief: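 Compounds were incubated with 50 µg microglial cell homogenate for 20 min at 37 °C in the dark. Superoxide production was started with 200 µM NADPH, and chemiluminescence was followed for 30 min; the AUC represents ROS production. DPI served as positive control.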

HT-29 [24] = assay: Induction of apoptosis in human HT-29 cells assessed as caspase 3 activation at 30 uM for 24 hrs by MTT assay; assay type: functional, cell-based
HT-29 [25] = assay: Induction of apoptosis in human HT-29 cells assessed as caspase 8 activation at 30 uM for 24 hrs by MTT assay; assay type: functional, cell-based
HT-29 [26] = assay: Induction of apoptosis in human HT-29 cells assessed as caspase 9 activation at 30 uM for 24 hrs by MTT assay; assay type: functional, cell-based

SMILES: COc1cc(C(=O)/C=C/c2cccnc2)cc(CN2CCN(c3ccc(C(C)=O)cc3)CC2)c1O
- GI50 (KB): 13.1 µM
- GI50 (A549): 9.77 µM
- GI50 (HCT-8): 11.2 µM
- GI50 (DU-145): 9.98 µM
- Activity (HT-29 [1]): Dose-dependent effect
- Activity (HT-29 [2]): tde
- Activity (HT-29 [3]): Active
- Activity (HT-29 [4]): Active
- Activity (HT-29 [5]): Active
- Activity (HT-29 [6]): Active
- Activity (HT-29 [7]): Active
- Activity (HT-29 [8]): inactive
- Activity (HT-29 [9]): inactive
- Activity (HT-29 [10]): inactive
- Activity (HT-29 [11]): Active
- Activity (HT-29 [12]): Active
- Activity (HT-29 [13]): Active
- Activity (HT-29 [14]): Active
- Activity (HT-29 [15]): Active
- Activity (HT-29 [16]): Active
- Activity (HT-29 [17]): Active
- Activity (HT-29 [18]): Active
- Activity (HT-29 [19]): Active
- Activity (HT-29 [20]): Active
- Activity (HT-29 [21]): Active
- Activity (HT-29 [22]): Active
- IC50 [23]: 3.5 µM
- inhibition (BV-2): inactive
- Activity (HT-29 [24]): Active
- Activity (HT-29 [25]): Active
- Activity (HT-29 [26]): Active
